Compound activity from PubChem.
L929 necroptosis: L929 zVAD cell death inhibition; 0.38% of 220,000 active; viability rescue, % at 10 µM; L929 zVAD necroptosis rescue, ATP luminescence, 24 h; with zVAD 60 µM;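 active means activation, scaled between plate controls, above about 75%, limit read from the data; inactive means activation under that limit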;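 further: 0% = zVAD with DMSO and 100% = DMSO alone without zVAD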
RBBP9 inh: blocks human serine hydrolase RBBP9. O75884. recombinant RBBP9, FP-Rh probe fluorescence polarization. inhibition, % at 7.94 µM. 0.2% of 220,000 active. AID 1515;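 active means inhibition above the campaign mean of all tested compounds plus 3 SD, cut at about 14% in these data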;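 further: plate controls were DMSO wells with RBBP9 for no effect and wells lacking RBBP9 protein for full effect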
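Measured by: FP readout at 525/598 nm; material: recombinant human RBBP9; also added: Serine-hydrolase probe FP-Rh, 375 nM pre-mixing; medium: Tris buffer pH 8.0, NaCl, Pluronic; replication: one well per compound; doses: one concentration, 7.94 µM nominal, 0.794% DMSO; timing: preincubation 30 min plus labeling 45 min at 25 °C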
Pf gamet viab: kills late stage P. falciparum gametocytes; P. falciparum stage V gametocytes, ATP luminescence, 24 h; inhibition, % at 10.9 µM; 0.065% of 150,000 active;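 active means inhibition above the mean plus 3 SD of compounds within the control limits, set per campaign, cut at about 38% in these data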;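 further: 0% = DMSO wells and 100% = medium only without gametocytes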
TNF death inh: TNF-alpha cell death inhibition in Jurkat FADD-/- cells. 0.068% of 220,000 active. AID 463075. activation (protection from cell death), % at 10 µM. Jurkat FADD-/- TNF necroptosis rescue, ATP luminescence, 24 h; 0 = TNF only, 100 = no-TNF cells;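 active means activation, meaning protection from cell death, of at least 50% relative to plate controls; inactive means activation below 50%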;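 further: necroptosis triggered by 40 ng/mL TNF-alpha added together with compound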
Wee1 degr inh: human Wee1 degradation inhibition, primary screen; P30291; HeLa Luc-Wee1K328M stability, luciferase luminescence; 100% = proteasome inhibitor MG132 effect; reporter increase, % at 5 µM; 1.2% of 220,000 active; AID 1321;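 active means activation above the mean of all tested compounds plus 3 SD, set per screening run, cut at about 8.8% in these data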;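 further: cells exposed to compound for 20 h before luminescence read; 0% = DMSO alone and 100% = MG132 at 30 µM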
Target sequence (P30291 whole entry K328M): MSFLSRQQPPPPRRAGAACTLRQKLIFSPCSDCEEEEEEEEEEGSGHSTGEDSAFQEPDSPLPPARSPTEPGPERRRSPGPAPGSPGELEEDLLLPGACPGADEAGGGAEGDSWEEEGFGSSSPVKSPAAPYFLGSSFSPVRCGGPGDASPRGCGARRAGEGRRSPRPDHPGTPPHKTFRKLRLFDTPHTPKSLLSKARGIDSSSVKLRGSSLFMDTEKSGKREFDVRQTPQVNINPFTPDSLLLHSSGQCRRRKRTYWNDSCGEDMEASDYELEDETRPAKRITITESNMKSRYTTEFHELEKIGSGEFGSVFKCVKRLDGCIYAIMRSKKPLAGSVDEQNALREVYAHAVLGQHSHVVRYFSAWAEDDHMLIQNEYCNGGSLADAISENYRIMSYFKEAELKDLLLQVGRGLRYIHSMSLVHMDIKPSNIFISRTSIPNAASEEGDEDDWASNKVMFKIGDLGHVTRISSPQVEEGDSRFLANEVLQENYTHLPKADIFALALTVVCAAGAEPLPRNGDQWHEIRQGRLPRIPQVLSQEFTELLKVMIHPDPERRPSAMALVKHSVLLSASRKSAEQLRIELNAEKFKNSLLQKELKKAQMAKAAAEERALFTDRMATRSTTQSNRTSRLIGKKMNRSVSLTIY
m-calpain inh: calpain II (pig) inhibition; purified calpain II, fluorogenic peptide substrate, 30 min; inhibition, % at 16 µM; 0.37% of 220,000 active;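 active means inhibition above about 50%, limit read from the data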
RBBP9 inh conf: confirmation of human RBBP9 inhibitors | shares compounds with RBBP9 inh | recombinant RBBP9, FP-Rh probe fluorescence polarization | inhibition, % at 7.94 µM | 36% of 410 active | AID 1537;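 active means inhibition above the hit cutoff derived for the primary screen, cut at about 15% in these data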;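 further: 0% = RBBP9 with DMSO and 100% = wells lacking RBBP9 protein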
Numbers without * were called inactive; i = inactive; . = no result given. Most compounds without a hit are left out; they make up all but 2.1% or so of the library.

SMILES | L929 necroptosis | RBBP9 inh | Pf gamet viab | TNF death inh | Wee1 degr inh | m-calpain inh | RBBP9 inh conf
CCCCNc1c2c3c(cccc3n(C)c1=O)C(=O)c1ccccc1-2 | -0.6 | 24.0* | . | -7.0 | 1.7 | 11.9 | 30.5*
COc1cc(OC)cc(-c2c(C#Cc3ccsc3)c3cc(-c4ccccc4OC)ccc3n2C)c1 | . | . | -6.3 | . | . | . | .
CCOC(=O)c1nn(-c2ccc(C)c(C)c2)c(=O)c2c(N)scc12 | 0.2 | 18.4* | . | -2.1 | -1.4 | -25.3 | 38.1*
CC(C)C1/C(=N/O)CC(c2ccccc2)NC1c1ccccc1 (stereo not drawn) | 0.8 | 14.8* | 10.6 | -9.9 | -2.1 | 6.6 | 6.3
NC1=C(c2ccc([N+](=O)[O-])cc2)C(=O)CO1 | 0.3 | 4.0 | 14.6 | 1.5 | 0.9 | 3.0 | .
COc1cc(-c2nc3ccccn3c2/N=C/c2ccc(F)cc2)ccc1O | 0.5 | 15.8* | -5.4 | -1.5 | 2.5 | i | 10.5
Cc1cccc(OCCCC(=O)Nc2ccc(N(C)C)cc2)c1 | 1.5 | 18.1* | . | 2.5 | 0.3 | 11.1 | 26.3*
CC1CC(C)(C)NC(=S)N1CC(=O)N1CCN(Cc2ccc3c(c2)OCO3)CC1 (stereo not drawn) | 1.5 | 2.7 | 13.4 | 0.7 | -0.8 | 7.2 | .
Oc1ccc(-c2cnns2)c(O)c1 | 0.0 | 41.0* | 26.0 | -6.9 | -2.8 | -1.1 | 56.3*
O=C(NCc1ccco1)C1CC(c2cccc([N+](=O)[O-])c2)=NO1 (stereo not drawn) | 0.6 | 16.9* | 16.3 | -4.9 | -1.0 | -4.1 | 3.6
COc1ccc(OC)c(NC(=O)c2c(NC(=O)CCC(=O)O)sc3c2CCCCC3)c1 | 0.8 | 21.0* | -0.4 | 1.4 | 2.8 | -16.1 | 6.8
NC(N)=N/N=C/c1ccc(OCc2ccccc2)cc1 | 0.4 | 8.5 | . | -24.9 | -0.8 | -13.2 | .
COc1ccc(N2CCN(C(=O)CCNS(=O)(=O)c3ccccc3)CC2)cc1 | 0.7 | -5.2 | -11.7 | 0.7 | -1.1 | 11.4 | .
COc1ccc(NC(=S)NNc2ccc(S(=O)(=O)Nc3ccccc3C(=O)O)cc2[N+](=O)[O-])cc1 | -0.8 | 22.2* | 2.1 | -8.0 | 0.1 | 6.3 | 14.8*
CC(=O)c1cccc(NC(=O)c2ccc(OC3CSC3)cc2)c1 | 0.9 | 2.6 | 1.8 | -1.3 | 0.1 | -2.5 | .
Cc1cc(C)nc(SCc2ccc(C(=O)O)o2)n1 | -1.0 | 14.7* | . | -0.2 | 0.8 | -19.4 | 5.3
Fc1ccc(N2CN(Cc3cccnc3)CNC2=S)cc1 | 1.0 | -2.7 | -1.7 | -0.1 | -2.9 | 13.3 | .
CC/C(=C\C(=O)c1ccncc1)Nc1ccc(O)cc1 | -0.7 | 47.0* | 2.8 | -14.3 | 0.1 | 9.7 | 5.3
CCOC(=O)COc1ccc2c(=O)cc(-c3ccccc3)oc2c1 | 0.2 | -6.9 | -2.6 | 2.9 | 0.3 | -2.6 | .
CCOC(=O)c1c(C)[nH]c(N=Nc2ccccc2)c1C | 1.7 | 14.9* | . | -1.0 | 5.3 | 25.3 | 6.3
Cc1ccsc1C=Nc1ccc(O)cc1 | 0.9 | 14.8* | . | -13.6 | -1.2 | -18.9 | 12.7
CC(C)c1ccccc1NC(=O)CNCCc1ccc(C(F)(F)F)cc1 | -0.1 | 16.7* | -5.3 | 3.1 | -3.3 | 31.5 | 4.3
Cc1cc(C)cc(NC(=O)CCCSc2nc3ccccc3[nH]2)c1 | 0.3 | -8.2 | -33.2 | 2.1 | 2.7 | 3.8 | .
CCCCOc1[nH]c2nc(-c3ccco3)n(Cc3ccco3)c(=N)c2c1C#N | -0.2 | 18.2* | -25.8 | -7.0 | 0.1 | -60.5 | 11.4
Cn1c(=O)c(NCCc2ccccc2)c2c3c(cccc31)C(=O)c1ccccc1-2 | -0.9 | 108.6* | . | 2.0 | 3.0 | 12.5 | 144.1*
SMILES | L929 necroptosis | RBBP9 inh | Pf gamet viab | TNF death inh | Wee1 degr inh | m-calpain inh | RBBP9 inh conf
Cc1cc(C(=O)Cn2nc(C(=O)O)c3ccccc3c2=O)c(C)n1-c1ccccc1 | 1.0 | -8.8 | -4.7 | -1.0 | -0.4 | -30.0 | .
Cc1ccccc1NC(=O)c1sc2nc3c(c(-c4ccco4)c2c1N)CCCC3 | 0.2 | 15.4* | -4.5 | -1.5 | 2.6 | -474.2 | 6.6
N#CC1=C(SCC(=O)Nc2ccccc2)NC(=O)CC1c1ccc(O)cc1 (stereo not drawn) | 1.8 | -5.0 | . | 1.0 | 0.1 | -14.5 | .
COc1cccc(C(O)C2OC(=O)c3ccccc32)c1OC (stereo not drawn) | . | . | 13.6 | . | . | . | .
COc1ccc2nc(NC(C)=O)sc2c1 | 63.7 | -0.7 | . | -0.6 | -2.0 | -15.8 | .
CCOc1ccc(N=Nc2c(=O)[nH]n3c(=O)c4c([nH]c23)CCCC4)cc1 | 1.5 | -0.4 | . | -0.5 | -0.6 | -13.6 | .
CC1=NN(c2ccccc2)C(=O)C1C=Nc1ccc(N(C)C)cc1 (stereo not drawn) | 0.5 | 19.0* | -12.9 | 4.2 | -2.2 | 2.1 | 15.0*
CN(C)c1ccc(Nc2nc(-c3cccnc3)cs2)cc1 | 7.6 | 20.4* | . | -0.8 | 4.0 | 23.6 | 22.0*
CCCc1nnc(NC(=O)CN2CCN(C)CC2)s1 | 0.0 | 16.7* | . | -0.2 | 0.9 | -10.3 | 4.5
CCn1ncc(C2=NOC(C(=O)NCC(C)C)C2)c1C (stereo not drawn) | 0.3 | -7.6 | . | -1.1 | 7.8 | 20.7 | .
CC1(C)OC(C)(C)/C(=C/Nc2ccc(O)cc2)C1=O | 1.0 | 20.0* | . | -2.1 | 9.9* | -18.4 | 9.2
Cc1c(C(=O)O)sc(S(=O)(=O)N2CCNCC2)c1C(=O)O | 0.4 | 19.5* | 4.5 | 1.3 | 2.3 | 15.8 | 5.6
O=C(C1CCCO1)N1CCN(C(=S)Nc2ccc(F)cc2)CC1 (stereo not drawn) | -0.1 | -0.4 | . | 1.5 | 5.3 | -8.7 | .
O=C(Nc1cccc(Cl)c1)Nc1ccc2c(c1)OCO2 | 0.5 | 0.3 | -29.8 | 9.2 | 1.2 | 32.4 | .
COc1cccc(CNc2ccc(N3CCCCC3)cc2)c1OC | 0.2 | 14.4* | 0.5 | 9.4 | 0.1 | 15.8 | 17.1*
CCN(CC)CCC#CC1(O)c2ccccc2-c2ccccc21 | . | . | 1.0 | . | . | . | .
Cc1nnc(N/N=C/c2ccco2)n1N | 1.4 | -7.8 | -3.1 | -1.5 | -3.5 | -32.0 | .
CN(C)/C=N/c1cc(=O)[nH]c(=O)n1C | -0.3 | -10.4 | . | 1.2 | -0.4 | 20.9 | .
Cc1ncsc1CCOC(=O)c1cccnc1 | 1.8 | -4.6 | -10.7 | 0.0 | -0.1 | -19.0 | .
O=C(C1COc2ccccc2O1)N1CCCC1 (stereo not drawn) | -0.6 | 15.4* | 4.0 | 2.1 | 0.0 | -6.1 | 7.4
CS(=O)(=O)N1CCc2cc(C(=O)Nc3cccc([N+](=O)[O-])c3)ccc21 | . | . | -3.9 | . | . | . | .
